Bioassay records: PubChem BioAssay, several laboratories
MC4R antagonist: antagonists of human melanocortin 4 receptor (MC4R) | P32245 | MC4R-expressing cells, MTII-stimulated cAMP, LANCE TR-FRET | inhibition, % at 6.5 µM | actives 0.48% (n = 360,000);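 active = inhibition above its plate's cutoff, the mean of tested wells on that plate plus 3 SD, cut at about 29% in these data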
Target sequence (P32245 whole entry, looked up): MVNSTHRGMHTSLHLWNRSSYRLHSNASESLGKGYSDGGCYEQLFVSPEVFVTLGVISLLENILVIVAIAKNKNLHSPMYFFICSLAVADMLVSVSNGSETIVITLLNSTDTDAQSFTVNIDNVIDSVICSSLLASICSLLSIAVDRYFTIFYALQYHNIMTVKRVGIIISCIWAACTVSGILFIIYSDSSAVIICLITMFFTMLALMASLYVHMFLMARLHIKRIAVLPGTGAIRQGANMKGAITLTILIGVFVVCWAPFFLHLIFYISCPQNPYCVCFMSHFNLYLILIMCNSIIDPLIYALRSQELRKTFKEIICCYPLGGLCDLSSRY
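Assay system: U2OS cells stably expressing human melanocortin 4 receptor (MC4R) / Dosing: 6.5 µM / Timing: compound 30 min, challenge 1 h, detection 1 h / Measured by: Eu-cAMP/anti-cAMP TR-FRET, emission 671 nm / Replicates: singlicate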
F508del corr: CFTR F508del correction in bronchial cells | CFBE cells, YFP halide quenching; stimulated with forskolin plus potentiator P3; % fluorescence drop versus neutral controls | activity (quench increase), % at 7.58 µM | actives 0.36% (n = 350,000);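 active = mean added fluorescence quench of at least 8% versus neutral control, with both replicates also reaching 8%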;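 also: cells transiently co-express mutant CFTR-F508del with the halide-sensitive YFP; corrector assay measuring rescue of mutant channel to the surface after 24 h compound exposure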
MC4R ag barr: agonists of human melanocortin 4 receptor (MC4R) beta-arrestin; activation, % at 8.9 µM; actives 0.98% (n = 360,000); U2OS MC4R beta-arrestin complementation, luminescence; percent of melanotan II response, DMSO zero; AID 540308;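 active = activation above a per-plate cutoff, the mean activation of sample wells on that plate plus 3 SD, cut at about 8% in these data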
SMARCA2 activ: increases SMARCA2 function in MMTV reporter cells; MG213 cells, MMTV-luciferase reporter, dexamethasone, overnight; activation, % at 9.1 µM; actives 1% (n = 370,000); AID 652017; in the data active = activation above about 7.8%
SMARCA2 act conf: confirmation of SMARCA2 (BRM) function activators | shares compounds with SMARCA2 activ | MG213 cells, MMTV-luciferase with dexamethasone, luminescence, overnight; MG213 cells expressing E1A, Rb sequestered; DMSO wells 0%, reference activator 100% | activation, % at 9.1 µM | actives 30% (n = 3,500);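 active = activation above its plate's cutoff, the mean activation of tested wells plus 3 SD, cut at about 7.9% in these data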
VP16 Luc act: GAL4-VP16 reporter activation counter-screen | activation, % at 9.1 µM | AID 686939 | shares compounds with SMARCA2 activ | HEK293 GAL4-VP16 pG5luc reporter, luciferase luminescence; scaled: DMSO wells 0%, SAHA wells 100% | actives 41% (n = 3,500);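 active = activation above the solvent-only control well mean plus 3 SD, averaged across control plates, cut at about 5.2% in these data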
A number is an active result; - = inactive; . = not tested or not shown. Rows were chosen to be rich in hits. Some 2.1% of all compounds tested hit in one or more screens of this group.

SMILES	MC4R antagonist	F508del corr	MC4R ag barr	SMARCA2 activ	SMARCA2 act conf	VP16 Luc act
O=C(/C=C/c1ccc(Cl)cc1Cl)N1CCN(c2ccc([N+](=O)[O-])c(N3CCOCC3)c2)CC1	-	.	-	9.9	-	-
CCCN(/C=N/c1sc2c(c1C#N)CCCCC2)CCC	-	.	-	15.4	-	-
Cc1nc(NCCc2ccccc2)sc1C(=O)N(C)C	-	-	-	8.6	-	-
O=C(O)CC12CC3CC(C1)CC(n1ncc(NCc4ccccc4)c(Cl)c1=O)(C3)C2	-	-	-	-	.	.
CN(C)CC(=O)N1CC2(C1)[C@@H](c1ccccc1)[C@@H](CO)N2Cc1cc(F)ccc1F	.	-	.	.	.	.
O=C(C[C@@H]1CC[C@H](NC(=O)Nc2ccccc2F)[C@@H](CO)O1)NCc1ccc(Cl)cc1	.	-	.	.	.	.
O=C(O)CC/C(=N/NC(=O)c1cccs1)c1ccccc1	-	.	-	9.2	-	-
O=C(CN1CCCCC1)Nc1c2c(nc3ccccc13)N(c1ccccc1)CC2	-	-	-	11	9.4	-
CCCCN(C)CCn1c(=S)[nH]c2ccc(N3CCOCC3)cc2c1=O	-	.	-	9.7	-	-
COc1ccc(S(=O)(=O)Nc2ccc3c(c2)C(=O)N([C@H](C)CO)C[C@H](C)[C@H](CN(C)C(=O)NC2CCCCC2)OCCCC[C@H](C)O3)cc1	.	-	.	.	.	.
CC(C)NC(=O)N(C)C[C@H]1Oc2ccc(NC(=O)CCN3CCOCC3)cc2CC(=O)N([C@@H](C)CO)C[C@@H]1C	.	-	.	.	.	.
O=C(/C=C1\SC(=O)NC1=O)Nc1ccc(F)cc1	-	-	-	8.4	-	-
CC(C)OP(=O)(OC(C)C)C(Nc1ccc([N+](=O)[O-])cc1)c1cccc([N+](=O)[O-])c1 (configuration not stated)	-	-	-	-	.	.
O=C(Nc1ccc(Cl)c([N+](=O)[O-])c1)c1ccco1	-	-	-	-	.	.
CCC(O)(CC)C(=O)NN(C(=O)CCl)c1ccccc1	-	.	-	8.7	-	-
C=CCn1c(=O)c2ccccc2n2c(SCc3nc4ccccc4s3)nnc12	-	.	-	-	.	.
COc1ccc(CN2C[C@]3(C=C(C)Cn4c(=O)n(-c5ccccc5)c(=O)n43)N(C(=O)OCc3ccccc3)C2=NC(=O)c2ccccc2)c(OC)c1	.	.	.	8.6	-	-
Cc1ccc(/C=N/NC(=O)c2ccccn2)o1	-	-	-	11	-	-
CCCC(O)C#Cc1cnc2c(c1)C(=O)N([C@H](C)CO)C[C@H](C)[C@H](CN(C)C(=O)Nc1c(C)noc1C)O2 (some centres not stated)	.	-	.	.	.	.
CN(C(=O)COC(=O)c1ccc2c(c1)OCO2)C1CCS(=O)(=O)C1 (configuration not stated)	-	.	-	-	.	.
Cc1ccc(C#N)c(SCC(=O)Nc2nccs2)n1	-	-	-	14	-	-
O=C(Nc1cc(Cl)ccc1Oc1ccccc1)c1ccccc1F	-	.	-	8.9	-	-
COc1cccc(-c2cc(C(=O)NCc3ccco3)no2)c1	-	.	-	8.4	-	11.2
C/C(=N\NC(=O)c1cccs1)c1ccncc1	-	-	-	9.5	-	-
CC(C)c1ccc(C(=O)CN2C(=O)NC3(CCc4ccccc43)C2=O)cc1 (configuration not stated)	-	-	-	10.5	-	-
SMILES	MC4R antagonist	F508del corr	MC4R ag barr	SMARCA2 activ	SMARCA2 act conf	VP16 Luc act
CC(C)NC(=O)Nc1ccc2c(c1)C(=O)N([C@@H](C)CO)C[C@@H](C)[C@H](CN(C)CC1CCCCC1)O2	.	-	.	.	.	.
O=C(C[C@@H]1CC[C@@H]2[C@H](COC[C@H](O)CN2C(=O)c2ccc(F)cc2)O1)Nc1nccs1	.	-	.	.	.	.
Cc1cccc(OCC(=O)N2CCC(c3ccccc3)C2)c1 (configuration not stated)	-	.	-	-	.	.
Cc1noc(C)c1NC(=O)Nc1ccc2c(c1)C(=O)N([C@H](C)CO)C[C@H](C)[C@H](CN(C)S(=O)(=O)c1ccccc1)OCCCC[C@H](C)O2	.	-	.	.	.	.
Nc1ccccc1C#Cc1ccc2[nH]ccc2c1	-	-	-	10.3	12.1	10.8
CC(=O)OC1c2c(ccc3ccc(=O)oc23)OC(C)(C)C1OC(=O)CC(C)C (configuration not stated)	-	.	-	-	.	.
O=C(OCc1cc(=O)n2c(n1)sc1ccccc12)c1cccc(O)c1	-	.	-	-	.	.
C=CCOc1ccc(/C=N/Nc2ccccn2)cc1OC	-	-	-	9.0	9.2	10.8
CN(C)CCNc1ncnc2c1cnn2-c1ccc(Cl)cc1	-	-	-	13	11	12
CCN=C1S/C(=C\c2cn(CC(=O)NCc3ccco3)c3ccccc23)C(=O)N1CC	-	-	-	8.1	9.9	-
